Test results from ChEMBL document CHEMBL4385654, “Inhibitory effects of N-(acryloyl)benzamide derivatives on tyrosinase and melanogenesis” (Bioorg Med Chem, 2019).
Active and inactive are the calls of the source. The calls are words filed in the database; no cut-off is given here.

Tests used:
[1] = Antioxidant activity assessed as DPPH-radical scavenging activity at 1 mM incubated for 30 mins under dark condition by microplate reader based assay relative to control; format: functional
Summary of the method: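 20 µL of 10 mM DMSO stock mixed with 180 µL of 0.2 mM DPPH in methanol (stated test level 1 mM). L-ascorbic acid served as the positive control. Kept 30 min in the dark, then absorbance read at 517 nm. Scavenging % = 100×(Ac−As)/Ac against the untreated control. Three independent experiments, mean ± SD.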

Mus musculus [2] = species on record: Mus musculus; experiment: Inhibition of tyrosinase in alpha-MSH-stimulated mouse B16F10 cells at 25 uM incubated for 24 hrs by microplate reader based assay
Summary of the method: (§1)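 B16F10 cells were seeded at 5x10^4 per well and cultured 24 h, then given 1 µM α-MSH plus agent (0–25 µM; kojic acid 25 µM; arbutin 400 µM) for 24 h. Cells were PBS-washed and lysed in 1% Triton X-100, 0.1 mM PMSF, 50 mM phosphate pH 6.8. Lysate was frozen at −80 °C, then centrifuged. 80 µL supernatant was mixed with 20 µL 10 mM L-DOPA, held 30 min at 37 °C, and OD500 read. Triplicate runs.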

B16-F10 = experiment: Cytotoxicity in mouse B16F10 cells assessed as reduction in cell viability up to 25 uM incubated for 24 hrs by WST-8 assay; format: cell-based; conditions: b16-f10, 24 h
Summary of the method: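 B16F10 murine melanoma cells were grown in DMEM with 10% FBS, penicillin and streptomycin at 37 °C and 5% CO2, seeded at 5x10^4 per well and cultured 24 h. They were then dosed at 0, 5, 10 or 25 for 24 h. WST-8 reagent was added, and OD450 was read. Viability is given as % of untreated cells; triplicate runs.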

Mus musculus [3] = species on record: Mus musculus; experiment: Inhibition of tyrosinase in alpha-MSH-stimulated mouse B16F10 cells assessed as reduction in melanin levels at 5 uM incubated for 24 hrs by microplate reader based assay relative to control
Summary of the method: (§2)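 B16F10 cells were seeded at 5x10^4 per well and cultured 24 h at 37 °C, 5% CO2. They were then co-treated with 1 µM α-MSH and test agent (0, 5, 10 or 25 µM) for 24 h, with kojic acid at 25 µM alongside. After two PBS washes, melanin was dissolved in 200 µL 1 M NaOH for 1 h and OD405 read. Triplicate runs.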

Mus musculus [4] = species on record: Mus musculus; experiment: Inhibition of tyrosinase in alpha-MSH-stimulated mouse B16F10 cells assessed as reduction in melanin levels at 10 uM incubated for 24 hrs by microplate reader based assay relative to control; summary of the method: as §2
Mus musculus [5] = species on record: Mus musculus; experiment: Inhibition of tyrosinase in alpha-MSH-stimulated mouse B16F10 cells assessed as reduction in melanin levels at 25 uM incubated for 24 hrs by microplate reader based assay relative to control; summary of the method: as §2
Mus musculus [6] = species on record: Mus musculus; experiment: Inhibition of tyrosinase in alpha-MSH-stimulated mouse B16F10 cells at 400 uM incubated for 24 hrs by microplate reader based assay; summary of the method: as §1

COc1cc(/C=C/C(=O)NC(=O)c2ccccc2)cc(OC)c1OC
inhibition [1]: 6.9%

COc1ccc(/C=C/C(=O)NC(=O)c2ccccc2)c(OC)c1
inhibition [1]: 5.76%

O=C(/C=C/c1ccc(O)cc1)NC(=O)c1ccccc1
inhibition [1]: 4.89%

O=C(/C=C/c1ccc(O)c(Br)c1)NC(=O)c1ccccc1
inhibition [1]: 17.3%

O=C1O[C@H]([C@@H](O)CO)C(O)=C1O
inhibition [1]: 84.6%

O=C(/C=C/c1ccc(O)c(O)c1)NC(=O)c1ccccc1
inhibition (Mus musculus [2]): 76.8% | Activity (B16-F10): Non-Toxic | inhibition (Mus musculus [3]): 21.6% | inhibition (Mus musculus [4]): 37.6% | inhibition [1]: 82.9% | inhibition (Mus musculus [5]): 61.8%

O=C(/C=C/c1cc(Br)c(O)c(Br)c1)NC(=O)c1ccccc1
inhibition [1]: inactive

COc1cc(/C=C/C(=O)NC(=O)c2ccccc2)cc(OC)c1O
inhibition [1]: 3.76%

O=c1cc(CO)occ1O
inhibition (Mus musculus [2]): 50.3% | inhibition (Mus musculus [5]): 39%

COc1ccc(/C=C/C(=O)NC(=O)c2ccccc2)cc1OC
inhibition [1]: 4.82%

COc1ccc(/C=C/C(=O)NC(=O)c2ccccc2)cc1
inhibition [1]: 5.61%

OC[C@H]1O[C@@H](Oc2ccc(O)cc2)[C@H](O)[C@@H](O)[C@@H]1O
inhibition (Mus musculus [6]): 41.8%

COc1ccc(/C=C/C(=O)NC(=O)c2ccccc2)cc1O
inhibition (Mus musculus [2]): 59.7% | Activity (B16-F10): Non-Toxic | inhibition (Mus musculus [3]): 9.06% | inhibition (Mus musculus [4]): 31.2% | inhibition [1]: 7.02% | inhibition (Mus musculus [5]): 48%
